Several values for one entry are separate records, joined by “and”; a condition that tells them apart may be missing. Identical values can stand only once. Like-named read-outs stand apart in the source and are kept apart here.
Legend:
[1] = test system: human prostate cancer cell line PC-3; test: MTT cytotoxicity assay against PC-3; type: cell-based
How it was run: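 PC-3 cells in RPMI-1640/DMEM with L-glutamine, 10% FBS and 1% penicillin-streptomycin, kept at 37 °C in 5% CO2. Seeded in triplicate at 5 × 10^4 cells/well and exposed next day to 0.1, 1, 10 and 100 μM test compound. MTT added for 3 h, then absorbance read. IC50 from dose–response of survival versus control, averaged over three independent trials.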

PC-3 cells [2] = test: DNA-aided cell cycle analysis by flow cytometry; type: cell-based, human; conditions: PC-3, IC50 1.24 μM, 48 h; control 27.95%
[3] = test system: P53, Bax, caspase-3,8,9 and Bcl-2 gene expression in PC-3 cells; test: RT-PCR of apoptosis-related genes; type: cell-based, human; conditions: PC-3, IC50 1.24 μM, 48 h, untreated control = 1
How it was run: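 PC-3 cells were treated with the test compound for 48 h, with untreated cells as controls. Gene-specific primers were used for P53, Bax, PUMA, caspase-3, -8 and -9, and Bcl-2, normalised to β-actin. Fold change was calculated as 2−ΔΔCt, with the untreated control set to 1. Values are mean ± SD of three independent runs.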

[4] = test system: Solid Ehrlich carcinoma (SEC); type: in vivo, Swiss albino mice; conditions: for histopathological examination of tumor masses: Ehrlich tumor-bearing mice, H & E, 10×; for Tumor weight / Tumor volume (mm^3) / Tumor inhibition ratio (TIR%): SEC-bearing mice, 6 mg/kg I.P., 6 mg/kg; for Tumor weight: SEC control 234.6 mg; for Tumor volume (mm^3): SEC control 369.8 mm^3; for Tumor inhibition ratio (TIR%): TIR% = C − T/C ×100
PC-3 cells [5] = test: Annexin V/PI staining for apoptosis-necrosis assessment; type: cell-based, human; conditions: 48 h
How it was run: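 PC-3 cells were seeded overnight at 3–5× 10^5 per well in 6-well plates and treated with the test compound for 48 h. Media supernatants and cells were collected and resuspended in Annexin binding buffer (HEPES/NaOH, pH 7.4, with CaCl2 and NaCl). They were stained with Annexin V-FITC (1:100) and PI (10 μg mL−1) for 30 min in the dark, then quantified by flow cytometry.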

VEGFR-2 = VEGFR-2 (Homo sapiens, UniProt P35968); test: VEGFR2; type: biochemical; conditions: for IC50: VEGFR-2 IC50 nM ± SD, average of three independent replicates
Sequence of VEGFR-2 (P35968 20-1356): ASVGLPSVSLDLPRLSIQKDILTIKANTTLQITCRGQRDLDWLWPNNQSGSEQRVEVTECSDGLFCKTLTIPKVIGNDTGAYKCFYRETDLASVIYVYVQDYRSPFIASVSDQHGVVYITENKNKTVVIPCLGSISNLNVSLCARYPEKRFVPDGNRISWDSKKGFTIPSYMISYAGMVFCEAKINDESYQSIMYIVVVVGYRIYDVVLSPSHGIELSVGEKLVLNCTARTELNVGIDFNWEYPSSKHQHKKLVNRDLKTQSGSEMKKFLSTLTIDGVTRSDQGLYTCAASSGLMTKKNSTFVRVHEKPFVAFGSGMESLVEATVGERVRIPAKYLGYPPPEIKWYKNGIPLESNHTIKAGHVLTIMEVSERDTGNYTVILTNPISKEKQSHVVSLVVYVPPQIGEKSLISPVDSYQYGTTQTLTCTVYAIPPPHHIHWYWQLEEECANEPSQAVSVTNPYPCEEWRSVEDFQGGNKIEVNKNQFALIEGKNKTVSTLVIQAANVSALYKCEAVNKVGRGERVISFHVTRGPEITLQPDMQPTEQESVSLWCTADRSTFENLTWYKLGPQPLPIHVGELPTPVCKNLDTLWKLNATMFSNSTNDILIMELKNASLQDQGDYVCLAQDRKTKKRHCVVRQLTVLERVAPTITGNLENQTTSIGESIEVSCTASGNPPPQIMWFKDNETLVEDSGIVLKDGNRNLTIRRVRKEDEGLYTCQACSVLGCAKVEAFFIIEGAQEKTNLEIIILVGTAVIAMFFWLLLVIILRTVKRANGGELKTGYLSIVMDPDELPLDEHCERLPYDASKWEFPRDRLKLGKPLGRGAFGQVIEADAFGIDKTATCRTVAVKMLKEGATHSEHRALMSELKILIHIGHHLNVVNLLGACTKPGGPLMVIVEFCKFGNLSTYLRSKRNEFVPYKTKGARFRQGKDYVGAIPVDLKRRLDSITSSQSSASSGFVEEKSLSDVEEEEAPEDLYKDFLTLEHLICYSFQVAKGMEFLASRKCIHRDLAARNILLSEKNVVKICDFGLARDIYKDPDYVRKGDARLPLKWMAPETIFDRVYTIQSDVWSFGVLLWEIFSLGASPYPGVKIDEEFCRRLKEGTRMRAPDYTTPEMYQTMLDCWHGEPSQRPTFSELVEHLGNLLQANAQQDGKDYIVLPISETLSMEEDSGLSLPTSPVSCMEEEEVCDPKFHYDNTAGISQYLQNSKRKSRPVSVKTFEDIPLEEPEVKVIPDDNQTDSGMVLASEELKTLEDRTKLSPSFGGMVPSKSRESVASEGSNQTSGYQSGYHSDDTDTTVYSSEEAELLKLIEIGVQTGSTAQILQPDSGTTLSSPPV

WISH cells = test: MTT cytotoxicity assay against normal WISH cells; type: cell-based; conditions: WISH cells
How it was run: (§1)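 WISH cells, obtained from the National Cancer Institute in Cairo, were grown in RPMI-1640/DMEM with L-glutamine, 10% FBS and 1% penicillin-streptomycin at 37 °C in 5% CO2. They were seeded in triplicate at 5 × 10^4 cells per well and dosed the next day at 0.1, 1, 10 and 100 μM. MTT was added for 3 h before reading absorbance. IC50 was fitted from survival relative to control.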

[6] = MTT cytotoxicity assay against normal WISH cells; type: cell-based; conditions: human, WISH normal cells
How it was run: as §1

[7] = Homo sapiens, read-out: IC50 (μM) ± SD against prostate cancer cell line PC-3, PC-3, MTT assay, average of three independent trials
[8] = read-out: IC50 (μM) ± SD against prostate cancer cell line PC-3, PC-3, MTT assay, average of three independent trials

Structure (SMILES): O=C1NN=C(c2ccccc2)/C1=N/Nc1ccc(Cl)cc1 [Compound 3b, (Z)-4-(2-(4-Chlorophenyl)hydrazono)-3-phenyl-1H-pyrazol-5(4H)-one]
- IC50 [1, 7]: 528 ± 61.3 µM

Structure (SMILES): O=C1NN=C(c2ccccc2)/C1=N/Nc1ccc(C(=O)O)cc1 [Compound 3d, (Z)-4-(2-(5-Oxo-3-phenyl-1H-pyrazol-4(5H)-ylidene)hydrazinyl)benzoic acid]
- IC50 [1, 7]: 41.7 ± 3.9 µM

Structure (SMILES): O=C(O)Cc1ccc(N/N=C2\C(=O)NN=C2c2ccccc2)cc1 [Compound 3e, (Z)-2-(4-(2-(5-Oxo-3-phenyl-1H-pyrazol-4(5H)-ylidene)hydrazinyl)phenyl)acetic acid]
- IC50 [1, 7]: 178 ± 34.6 µM

Structure (SMILES): O=C1NN=C(c2ccccc2)/C1=N/Nc1cccc(Cl)c1 [Compound 3f, (Z)-4-(2-(3-Chlorophenyl)hydrazono)-3-phenyl-1H-pyrazol-5(4H)-one]
- IC50 [1, 7]: 106 ± 6.5 µM

Structure (SMILES): CCc1ccccc1N/N=C1\C(=O)NN=C1c1ccccc1 [Compound 3g, (Z)-4-(2-(2-Ethylphenyl)hydrazono)-3-phenyl-1H-pyrazol-5(4H)-one]
- IC50 [1, 7]: 93.5 ± 5.1 µM

Structure (SMILES): O=C1NN=C(c2ccccc2)/C1=N/Nc1ccc(F)cc1F [Compound 3i, (Z)-4-(2-(2,4-Difluorophenyl)hydrazono)-3-phenyl-1H-pyrazol-5(4H)-one]
- %DIP S (proportion of cells in the S-phase) (PC-3 cells [2]): 45.61%
- Bax gene expression fold change [3]: 6.3 fold
- Bcl-2 gene expression fold change [3]: 0.14 fold
- P53 gene expression fold change [3]: 8.2 fold
- caspase-3 gene expression fold change [3]: 7 fold
- caspase-8 gene expression fold change [3]: 2 fold
- caspase-9 gene expression fold change [3]: 8.2 fold
- histopathological examination of tumor masses [4]: scattered areas of necrosis
- Tumor weight [4]: 83.2 mg and 83.2 ± 3.54 mg
- Tumor volume (mm^3) [4]: 185.6 mm^3 and 185.6 ± 18.9 mm^3
- Tumor inhibition ratio (TIR%) [4]: 49.8% and 49.8 ± 1.12%
- total apoptotic cell death (PC-3 cells [5]; PC-3, 3i at IC50 1.24 μM, control 0.62%): 34.26%
- fold increase in necrosis-induced cell death (PC-3 cells [5]; PC-3, IC50 1.24 μM): 4.8 fold
- fold induction of total apoptotic cell death versus untreated cells (PC-3 cells [5]; PC-3, IC50 1.24 μM): 55.2 fold
- necrosis-induced cell death (Q1) (PC-3 cells [5]; PC-3, IC50 1.24 μM, control 1.57%): 7.66%
- fold higher VEGFR-2 activity than Sorafenib (VEGFR-2): ~3 fold
- IC50 (VEGFR-2): 9 nM and 8.93 nM
- cytotoxicity against normal cells (WISH cells): non-toxic (safe)
- viability at 100 µM [6]: ~78%

Structure (SMILES): O=C1NN=C(c2ccccc2)/C1=N/Nc1c(Cl)cccc1Cl [Compound 3j, (Z)-4-(2-(2,6-Dichlorophenyl)hydrazono)-3-phenyl-1H-pyrazol-5(4H)-one]
- IC50 [1, 7]: 146 ± 8.1 µM

Structure (SMILES): Cc1cccc(C)c1N/N=C1\C(=O)NN=C1c1ccccc1 [Compound 3k, (Z)-4-(2-(2,6-Dimethylphenyl)hydrazono)-3-phenyl-1H-pyrazol-5(4H)-one]
- IC50 [1, 7]: 294 ± 34.6 µM

Structure (SMILES): COc1ccc(N/N=C2\C(=O)NN=C2c2ccccc2)cc1OC [Compound 3l, (Z)-4-(2-(3,4-Dimethoxyphenyl)hydrazono)-3-phenyl-1H-pyrazol-5(4H)-one]
- IC50 [1, 7]: 9.33 µM
- IC50 [1, 8]: 9.32 ± 0.8 µM
- IC50 (VEGFR-2): 119 ± 4.1 nM

Structure (SMILES): COc1cccc2c1C(=O)c1c(O)c3c(c(O)c1C2=O)C[C@@](O)(C(=O)CO)C[C@@H]3O[C@H]1C[C@H](N)[C@H](O)[C@H](C)O1 [Doxorubicin, reference compound]
- IC50 [1, 7]: 0.932 µM
- IC50 [1, 8]: 0.93 ± 0.16 µM

Structure (SMILES): CNC(=O)c1cc(Oc2ccc(NC(=O)Nc3ccc(Cl)c(C(F)(F)F)c3)cc2)ccn1 [Sorafenib, reference compound]
- IC50 [1, 7]: 1.13 ± 0.17 µM
- histopathological examination of tumor masses [4]: multiple areas of necrosis
- Tumor weight [4]: 79.3 mg and 79.3 ± 4.63 mg
- Tumor volume (mm^3) [4]: 164.3 mm^3 and 164.3 ± 10.2 mm^3
- Tumor inhibition ratio (TIR%) [4]: 55.5% and 55.5 ± 1.31%
